This is an account of results in ChEMBL document CHEMBL3045139, “N'-Nitro-2-hydrocarbylidenehydrazinecarboximidamides: design, synthesis, crystal structure, insecticidal activity, and structure-activity relationships” (2012).

The subject of one test is Brevicoryne brassicae. The experiment in a line: Insecticidal activity against Brevicoryne brassicae (cabbage aphids) measured in field test. The format is functional, organism-based. The essentials: (§1)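 Field trials against aphids in northern, middle and southern China used 10% WP and 20% SC formulations. The design was a randomized complete block with five treatments, applied with a hand sprayer. Untreated cabbage or rice served as the control, and imidacloprid 10% WP was the reference.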

Test [1] deals with Myzus persicae. The experiment in a line: Insecticidal activity against Myzus persicae (green peach aphid) measured in field test. The format is functional, organism-based. The method, boiled down:
as §1

Test [2] relates to Myzus persicae. The experiment in a line: Insecticidal activity against Myzus persicae (green peach aphid) at 25 degC. Type of test: functional. To be noted: read-out: LD50 (the source's name).

Molecules are shown by their SMILES. ≈ marks a conversion by molar mass, not a printed value. Calls of active or inactive are those of the source. No cut-off for these calls is given here.

On to `N/C(=N\[N+](=O)[O-])N(Cc1ccc(Cl)nc1)/N=C/c1ccc(F)cc1`, for which the result in the test with Brevicoryne brassicae and in the test on Myzus persicae [1] was Active. The LC50 in the test on Myzus persicae [2] stood at 1450 µg/mL (≈ 4130 µM).

`CCCCN(/N=C/c1cccc(OC)c1)/C(N)=N/[N+](=O)[O-]`: the result with Brevicoryne brassicae and in the test on Myzus persicae [1] was Active. For the same compound, the LC50 in the test with Myzus persicae [2] came to 1800 µg/mL (≈ 6130 µM).

For `COc1ccc(/C=N/N(Cc2ccccc2)/C(N)=N/[N+](=O)[O-])cc1`, the result with Brevicoryne brassicae and in the test with Myzus persicae [1] was Active. Also, in the test on Myzus persicae [2], the LC50 was determined as 3840 µg/mL (≈ 11700 µM).

With `C=C/C=N/N(CCCC)/C(N)=N/[N+](=O)[O-]`, the result in the test on Brevicoryne brassicae and with Myzus persicae [1] was Active. Besides, the LC50 in the test with Myzus persicae [2] stood at 328 µg/mL (≈ 1540 µM).

For `N/C(=N\[N+](=O)[O-])N(Cc1ccc(Cl)nc1)/N=C/c1ccco1`, the outcome in the test on Brevicoryne brassicae and in the test with Myzus persicae [1] was Active. In addition, the LC50 in the test on Myzus persicae [2] turned out to be 345 µg/mL (≈ 1070 µM).

As for `CCC/C=N/N(Cc1ccc(Cl)nc1)/C(N)=N/[N+](=O)[O-]`, the outcome with Brevicoryne brassicae and with Myzus persicae [1] was Active. For the same compound, in the test with Myzus persicae [2], the LC50 is 21 µg/mL (≈ 70.3 µM).

As for `CCN(/N=C/c1ccc(C)cc1)/C(N)=N/[N+](=O)[O-]`, the outcome in the test on Brevicoryne brassicae and with Myzus persicae [1] was Active. Besides, the LC50 in the test on Myzus persicae [2] was found to be 1020 µg/mL (≈ 4110 µM).

In the case of `CCCCN(/N=C/c1ccc(C)cc1)/C(N)=N/[N+](=O)[O-]`, the result in the test with Brevicoryne brassicae and in the test on Myzus persicae [1] was Active. Also, the LC50 with Myzus persicae [2] is 1080 µg/mL (≈ 3880 µM).

Turning to `CC/C=N/N(CCC)/C(N)=N/[N+](=O)[O-]`, the outcome in the test with Brevicoryne brassicae and in the test with Myzus persicae [1] was Active. For the same compound, in the test with Myzus persicae [2], the LC50 was 283 µg/mL (≈ 1410 µM).

On to `C=CCN(/N=C/c1ccccc1Cl)/C(N)=N/[N+](=O)[O-]`, for which the outcome with Brevicoryne brassicae and in the test on Myzus persicae [1] was Active. Besides, the LC50 with Myzus persicae [2] was determined as 362 µg/mL (≈ 1290 µM).

Turning to `CC(C)/C=N/N(Cc1ccc(Cl)nc1)/C(N)=N/[N+](=O)[O-]`, the outcome in the test with Brevicoryne brassicae and in the test with Myzus persicae [1] was Active. For the same compound, the LC50 in the test on Myzus persicae [2] was 92.5 µg/mL (≈ 310 µM).

In the case of `CCCCN(/N=C/c1ccccc1)/C(N)=N/[N+](=O)[O-]`, the result with Brevicoryne brassicae and with Myzus persicae [1] was Active. Besides, the LC50 in the test with Myzus persicae [2] came out at 1800 µg/mL (≈ 6820 µM).

For `CCCCCC/C=N/N(Cc1ccc(Cl)nc1)/C(N)=N/[N+](=O)[O-]`, the outcome with Brevicoryne brassicae and in the test on Myzus persicae [1] was Active. Also, in the test with Myzus persicae [2], the LC50 was 25.5 µg/mL (≈ 74.7 µM).

As to `CC/C=N/N(CC)/C(N)=N/[N+](=O)[O-]`, the result with Brevicoryne brassicae and in the test on Myzus persicae [1] was Active. The LC50 with Myzus persicae [2] is 523 µg/mL (≈ 2790 µM).

On to `CCC/C=N/N(CCCC)/C(N)=N/[N+](=O)[O-]`, for which the outcome in the test on Brevicoryne brassicae and with Myzus persicae [1] was Active. The LC50 in the test with Myzus persicae [2] stood at 367 µg/mL (≈ 1600 µM).

Regarding `N/C(=N\[N+](=O)[O-])N(Cc1ccc(Cl)nc1)/N=C/c1ccccc1[N+](=O)[O-]`, the outcome in the test on Brevicoryne brassicae and in the test on Myzus persicae [1] was Active. Further, in the test with Myzus persicae [2], the LC50 was determined as 357 µg/mL (≈ 946 µM).

On to `C=CCN(/N=C/CCCC)/C(N)=N/[N+](=O)[O-]`, for which the outcome in the test on Brevicoryne brassicae and in the test with Myzus persicae [1] was Active. Further, in the test with Myzus persicae [2], the LC50 was 400 µg/mL (≈ 1760 µM).

Turning to `O=[N+]([O-])/N=C1\NCCN1Cc1ccc(Cl)nc1` [IMIDACLOPRID], the result with Brevicoryne brassicae and in the test with Myzus persicae [1] was Active. Also, the LC50 with Myzus persicae [2] was found to be 24.2 µg/mL (≈ 94.7 µM).

Take `C=CCN(/N=C/c1ccc(C)cc1)/C(N)=N/[N+](=O)[O-]`: the result with Brevicoryne brassicae and with Myzus persicae [1] was Active. For the same compound, the LC50 in the test on Myzus persicae [2] is 744 µg/mL (≈ 2850 µM).

Regarding `CCCC/C=N/N(Cc1ccc(Cl)nc1)/C(N)=N/[N+](=O)[O-]` [GUADIPYR], the outcome in the test on Brevicoryne brassicae and in the test on Myzus persicae [1] was Active. In the test with Myzus persicae [2], the LC50 was 25.3 µg/mL (≈ 81 µM).
